# The list is not random: actives were taken first. Their share in the collection is about 3.5%.
# bCat nuc transl: alters nuclear translocation of beta-catenin in HeLa cells. actives 0.3% (n = 190,000). nuclear translocation activity, % at 5 µM. AID 1665. immunofluorescence imaging;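 active = nuclear translocation activity above 50% at 5 µM, with a well cell count of 50 or more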;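 note: per-cell ratio of nuclear to cytoplasmic median beta-catenin stain intensity; plate controls were DMSO negative control for no effect and GSK-3 inhibitor IX positive control for full effect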
#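 Test system: HeLa cells, endogenous beta-catenin; Compound: single 5 µM dose plus 0.02–20 µM confirmation series; Times: compound exposure 24 h at 37°C; Signal: fluorescence imaging of beta-catenin antibody stain plus DAPI; Read-out: % activation, nuclear-to-cytoplasmic median beta-catenin signal ratio per cell.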
# Yeast lifespan up: extends the lifespan of yeast. actives 0.68% (n = 130,000). inhibition of the nicotinamide effect, % at 10 µM. S. cerevisiae growth with nicotinamide, OD615; deaD strain in restrictive glucose medium;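 active = inhibition above a set limit, placed 3 SD over the median of all compounds, cut at about 26% in these data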;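 note: 0% = nicotinamide-treated wells and 100% = cells grown without nicotinamide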
#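 Assay system: engineered S. cerevisiae DeaD replicative-lifespan strain, galactose-grown log-phase cells; medium: restrictive CSMM-D dextrose medium; also added: nicotinamide, 1.5 mM, co-present with compound; schedule: 48 h compound exposure at 30 °C, humidified; detection: absorbance at 615 nm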
# HMGR II inh: E. faecalis class II HMG-CoA reductase inhibition | purified E. faecalis HMGR, NADPH absorbance 340 nm kinetic | inhibition, % at 10 µM | actives 0.41% (n = 190,000);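 active = inhibition above a set limit, the median over all tested compounds plus 3 SD, cut at about 9.5% in these data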;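 note: enzyme runs in reverse so mevalonate oxidation gives rising NADPH absorbance; 0% = complete reaction with DMSO and 100% = background rate lacking mevalonate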
# MT stabilize HCS: stabilizes microtubules in HeLa cells | HeLa tubulin immunostaining HCS, 24 h; share of cells brighter than vehicle mean+2SD | % tubulin-high responders, % at 10 µM | actives 0.83% (n = 200,000) | AID 2205;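 active = plate Z-score above 3 for both tubulin-high and condensed-nucleus cell shares, with cell loss under 80%, at 10 µM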;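 note: anti alpha tubulin signal scored within the nucleus-defined area of each cell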
# RAM inhibit: blocks the yeast RAM network | actives 1.8% (n = 190,000) | inhibition, % at 50 µM | AID 868 | S. cerevisiae dse1pr::URA3 reporter, 5-FOA growth OD615, 2 d; analog-sensitive cbk1-as2 kinase mutant strain;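 active = inhibition above a set limit, 3 SD over mean compound inhibition, cut at about 8.4% in these data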;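 note: 0% = DMSO-only wells with no growth and 100% = 10 µM 1-NA-PP1 full growth; inhibition rescues growth on 5-FOA so higher OD means more RAM inhibition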
# BB579 growth dn: chemicals that inhibit yeast BB579 growth in restrictive medium (lifespan-shortening candidates); S. cerevisiae BB579 growth, OD615, 48 h; inhibition, % at 10 µM; actives 0.51% (n = 140,000); AID 804;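 active = inhibition above a set limit, 3 SD over the mean compound inhibition, cut at about 44% in these data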
#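 Assay system – yeast BB579 (DeaD) · Dosing – single compound dose of 10 µM, 0.25% DMSO final · Detection – OD615 turbidity measurement · Buffer or medium – CSMM-D restrictive synthetic medium containing dextrose (glucose) · Benchmarks – positive control amphotericin B 10 µg/mL · Incubation – 48 h exposure, 30 °C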
# Active calls of the source: *; · = no result shown.
SMILES,bCat nuc transl,Yeast lifespan up,HMGR II inh,MT stabilize HCS,RAM inhibit,BB579 growth dn
Cc1ccn2c(/C=N/OCc3ccc(F)cc3)c(-c3ccc(Cl)cc3)nc2c1,1,-3,-3,2,9.7*,-19
CCCc1nc2c(sc3nc4c(cc32)COC(C)(C)C4)c(=O)n1CCN(CC)CC,0,·,-2,3,3,·
COc1ccc(S(=O)(=O)N2N=C(C)Oc3ccccc3C2=O)cc1,80*,-20,-1,37*,0,-19
O=C(CCC(=O)OCC(=O)c1ccc(-c2ccccc2)cc1)Nc1cccc2cccnc12,-1,-18,-5,1,10*,-55
CC(C)n1nc(C(=O)Oc2ccc(Cl)cc2)c2ccccc2c1=O,-2,29*,0,1,7,-32
CC1=NOC(=O)/C1=C\c1ccc(-c2cccc(Cl)c2)o1,-1,28,0,3,3,8
Cc1ccc(C(=O)Cn2cnc3ccccc3c2=O)cc1,-4,·,10*,6,-2,-21
Cc1ccc2c(c1)c1c(n2CC(O)CNC2CCCCC2)CCCC1 (stereo not drawn),1,·,1,36*,1,·
CCCc1cc(=O)[nH]c(SCc2nc3ccccc3s2)n1,0,-15,-7,2,4,-20
COc1cc2nc(SCc3c(C)noc3C)n(CCC3=CCCCC3)c(=O)c2cc1OC,-1,-9,-3,38*,2,-24
Cc1c(NC2(c3nnnn3-c3ccc(Br)cc3)CCCCC2)c(=O)n(-c2ccccc2)n1C,-4,-6,23*,4,0,-31
CC(C)OC(=O)c1nnn(-c2nonc2N)c1CN1CCc2ccccc2C1,·,26,3,3,1,-63
COc1ccc(C2C(C(C)=O)=C(C)N=c3s/c(=C\c4ccco4)c(=O)n32)c(OC)c1 (stereo not drawn),-6,-5,-1,3,3,-39
O=C(C/C=N/OCc1ccc(F)cc1Cl)c1cnc(-c2ccccc2)s1,·,7,11*,3,9.7*,-12
CN(C)c1ccc(/C=C/c2ccc3ccccc3[n+]2C)cc1,0,2,0,32,2,66*
CCOc1c(OC)cccc1C1CC(=O)Nc2cc3c(cc21)OCCO3 (stereo not drawn),7,-2,0,22*,0,-34
O=C(Nc1ccccc1Br)c1ccccc1-c1ccccc1,58*,-6,-2,15*,1,-29
Cc1c(-n2c(SCC(=O)C(C)(C)C)nc3ccccc3c2=O)c(=O)n(-c2ccccc2)n1C,0,·,2,2,2,·
CCOC(=O)Cn1c(C)cc(=O)c2cccc(C)c21,-1,-29,12*,3,0,-8
COc1ccc2nc(C)cc(SCC(=O)N/N=C/c3cccc4ccccc34)c2c1,77*,-18,-2,41,0,-33
CCCn1c(CNc2ccccc2O)nc2ccccc21,9,4,-1,2,0,45*
NS(=O)(=O)c1ccc(NC(=O)COC(=O)CCc2ccc(S(=O)(=O)N3CCOCC3)cc2)cc1,-1,·,·,·,·,·
Cc1[nH]c2ccccc2c1C(=O)COC(=O)c1ccc2c(=O)n3c(nc2c1)CCC3,3,·,-1,2,9.1*,·
CCOc1ccc(C(=O)SC2=NCCS2)cc1,3,52*,-1,1,0,-48
NC(=O)C1CCN(C(=O)Nc2csc3ccccc23)CC1,0,·,·,·,·,·
SMILES,bCat nuc transl,Yeast lifespan up,HMGR II inh,MT stabilize HCS,RAM inhibit,BB579 growth dn
CCOc1cc(C)c(C(C)C)cc1S(=O)(=O)NCc1ccccn1,-1,59*,-5,2,3,-45
CCOc1ccccc1NC(=O)NCc1ccco1,0,·,·,·,·,·
NN(CCO)C(=S)Nc1ccc(Cl)cc1,-2,·,-1,3,3,·
COc1ccc(-c2nc[nH]c2[N+](=O)[O-])cc1,-4,·,-4,3,5,·
CCC(=O)Nc1nc(C)c(Oc2ccccc2)c(=O)[nH]1,-2,-7,1,4,-1,-28
CN(C)c1ccc2c3c(ccc(N(C)C)c13)C(=O)OC2,-1,·,·,·,·,·
CCN(CC)S(=O)(=O)c1cc(C(=O)O)ccc1OC,0,·,·,·,·,·

# Source: PubChem BioAssay
